In ChEMBL document CHEMBL3596131, “Discovery of a novel trans-1,4-dioxycyclohexane GPR119 agonist series” (Bioorg Med Chem Lett, 2015) one finds INH and EC50 data, which are given here for one compound.

One data set addresses Cytochrome P450 2C9 (Homo sapiens, UniProt P11712). The data set is described as follows: Inhibition of CYP2C9 in human liver microsomes. Type of data set: ADME.
The target of data set [1] is T1, Glucose-dependent insulinotropic receptor (Homo sapiens, UniProt Q8TDV5).
T1 sequence (Q8TDV5 whole entry): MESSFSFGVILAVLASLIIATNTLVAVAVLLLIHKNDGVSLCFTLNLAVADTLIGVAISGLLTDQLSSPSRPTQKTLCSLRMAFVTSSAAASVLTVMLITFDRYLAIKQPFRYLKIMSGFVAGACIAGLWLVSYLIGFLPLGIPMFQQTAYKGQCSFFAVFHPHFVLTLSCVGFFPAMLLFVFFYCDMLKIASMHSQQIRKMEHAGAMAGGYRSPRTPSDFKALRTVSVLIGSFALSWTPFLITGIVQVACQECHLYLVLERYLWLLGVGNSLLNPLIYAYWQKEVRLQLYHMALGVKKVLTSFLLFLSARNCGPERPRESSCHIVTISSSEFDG
The data set is described as follows: Agonist activity at human GPR119 by serum shift assay. A digest of the protocol:
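HTRF cAMP read-out with cells plated overnight; growth medium swapped for fetal bovine serum-containing medium. Compounds serially diluted in DMSO, then in PBS with IBMX and 0.1% BSA to 2× concentration (1% DMSO) before addition. Potency compared with and without serum.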

The term EC50 denotes the concentration needed to bring the measured effect to its halfway point.

Sequence of Cytochrome P450 2C9 (P11712 whole entry): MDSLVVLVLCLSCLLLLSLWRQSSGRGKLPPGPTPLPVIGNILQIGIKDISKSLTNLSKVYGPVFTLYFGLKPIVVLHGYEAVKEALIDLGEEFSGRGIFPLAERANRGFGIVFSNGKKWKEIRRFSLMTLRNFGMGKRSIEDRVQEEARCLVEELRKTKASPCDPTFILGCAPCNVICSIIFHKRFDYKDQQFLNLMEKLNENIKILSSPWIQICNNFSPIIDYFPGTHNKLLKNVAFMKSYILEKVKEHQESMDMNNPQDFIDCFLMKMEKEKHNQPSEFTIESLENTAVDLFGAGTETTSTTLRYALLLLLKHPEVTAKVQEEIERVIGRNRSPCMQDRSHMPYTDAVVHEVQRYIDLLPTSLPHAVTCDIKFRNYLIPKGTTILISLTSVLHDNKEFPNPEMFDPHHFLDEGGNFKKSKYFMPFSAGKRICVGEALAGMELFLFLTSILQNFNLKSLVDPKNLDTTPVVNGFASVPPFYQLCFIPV

For `C[C@@H](OC(=O)N1CCC(O[C@H]2CC[C@H](Oc3cnc(S(C)(=O)=O)cn3)CC2)CC1)C(F)(F)F`, on Cytochrome P450 2C9, the INH was found to be 27.5 µM. In addition, the EC50 in data set [1] was 38 nM.
